Experimental data: ChEMBL document CHEMBL3244054, “Kojic amine--a novel gamma-aminobutyric acid analogue” (J Med Chem, 1979)
Active and inactive are the calls of the source. No cut-off for these calls is given here.

How the values were obtained:
Felis catus [1] = test: Skeletal muscle relaxant activity in po dosed chronic spinal mongrel cat assessed as reduction of flexor spasm administered every 15 mins interval; type: functional
In short: (§1)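 Test agent dissolved in normal saline and given to chronic spinal animals intravenously or by oral gavage as cumulative doses at 15-min intervals. The flexor reflex response was compared against predrug control responses. ED70 is the cumulative dose that reduced the flexor reflex by 70% or more.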

[2] = Dissociation constant, pKa of the compound; type: physicochemical
Rattus norvegicus [3] = test: Skeletal muscle relaxant activity in iv dosed chronic spinal Sprague-Dawley rat assessed as reduction of flexor spasm administered every 15 mins interval; type: functional; conditions: 0.25 h; in short: as §1
Felis catus [4] = test: Skeletal muscle relaxant activity in iv dosed chronic spinal mongrel cat assessed as reduction of flexor spasm administered every 15 mins interval; type: functional; conditions: 0.25 h; in short: as §1
Mus musculus [5] = test: Anticonvulsant activity in po dosed Swiss mouse assessed as reduction of 3-mercaptopropionic acid-induced tonic extensor-seizures within 3 to 7 mins; type: functional
In short: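 Robidoux Swiss male mice, 18–22 g. Test substances in saline given orally 30 min before ip 3-mercaptopropionic acid at 25 mg/kg, which induces tonic-extensor seizures within 3–7 min in 90–100% of mice. ED50 is the dose preventing tonic-extensor seizures in 50% of animals, by regression analysis over at least three doses with ten mice per dose level.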

Felis catus [6] = test: Skeletal muscle relaxant activity in chronic spinal mongrel cat assessed as reduction of flexor spasm up to 7.5 mg/kg, iv administered every 15 mins interval; type: functional, organism-based; parameters: dose 7.5 mg/kg
In short: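 Chronic spinal cat preparation. Test substances in normal saline were given iv in cumulative doses at 15-min intervals, and the flexor reflex response was recorded against predrug control responses. ED70 is the cumulative dose reducing the flexor reflex response by 70% or more.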

Felis catus [7] = test: Skeletal muscle relaxant activity in chronic spinal mongrel cat assessed as reduction of flexor spasm up to 16 mg/kg, iv administered every 15 mins interval; type: functional, organism-based; parameters: dose 16 mg/kg; in short: as §1
Mus musculus [8] = test: Toxicity in Swiss mouse at 128 mg/kg, po; type: organism-based; parameters: dose 128 mg/kg, route oral; conditions: in vivo
Mus musculus [9] = test: Toxicity in Swiss mouse at 8 mg/kg, po; type: organism-based; parameters: dose 8 mg/kg, route oral; conditions: in vivo
Rattus norvegicus [10] = test: Toxicity in iv dosed chronic spinal Sprague-Dawley rat assessed as lethality at cumulative dose of 16 mg/kg, iv; type: organism-based; parameters: dose 16 mg/kg, route intravenous; conditions: in vivo

SMILES: Cn1cc(O)c(=O)cc1CN
- ED70 (Felis catus [1]): inactive

SMILES: NCCCC(=O)O [GAMMA-AMINOBUTYRIC ACID]
- pKa [2]: 4.04

SMILES: CN(C)Cc1cc(=O)c(O)co1
- ED70 (Felis catus [1]): inactive

SMILES: NCCCC(=O)NCc1cc(=O)c(O)co1
- ED70 (Felis catus [1]): inactive

SMILES: NCC(=O)NCc1cc(=O)c(O)co1
- ED70 (Rattus norvegicus [3]): 8 mg/kg
- ED70 (Felis catus [4]): 12 mg/kg

SMILES: NCCc1cc(=O)c(O)co1
- ED70 (Felis catus [1]): inactive

SMILES: NCc1cc(=O)c(O)c[nH]1
- ED70 (Felis catus [1]): inactive

SMILES: NCc1cc(O)no1 [MUSCIMOL]
- ED70 (Rattus norvegicus [3]): 16 mg/kg
- ED50 (Mus musculus [5]): 1.34 mg/kg
- Activity (Felis catus [6]): inactive

SMILES: NCCCc1cc(=O)c(O)co1
- Activity (Felis catus [7]): inactive

SMILES: CC(N)C(=O)NCc1cc(=O)c(O)co1 (stereo not given)
- ED70 (Rattus norvegicus [3]): 8 mg/kg
- ED70 (Felis catus [4]): 12 mg/kg

SMILES: NC(Cl)c1cc(=O)c(O)co1 (stereo not given)
- ED70 (Felis catus [1]): inactive

SMILES: CC(=O)NCc1cc(=O)c(O)co1
- ED70 (Felis catus [1]): inactive

SMILES: O=c1cc(CO)occ1O [KOJIC ACID]
- pKa [2]: 7.95

SMILES: NCc1cc(=O)c(O)co1
- pKa [2]: 6.6
- Activity (Mus musculus [8]): Non-toxic
- ED70 (Rattus norvegicus [3]): 8 mg/kg
- ED70 (Felis catus [4]): 2.2 mg/kg
- ED50 (Mus musculus [5]): 15 mg/kg
- ED70 (Felis catus [1]; 0.25 h): 4 mg/kg

SMILES: NCc1cc(=O)[nH]o1 [MUSCIMOL]
- pKa [2]: 4.78
- Activity (Mus musculus [9]): Toxic
- Activity (Rattus norvegicus [10]): Toxic

SMILES: CNCc1cc(=O)c(O)co1
- ED70 (Felis catus [1]): inactive

SMILES: CC(N)c1cc(=O)c(O)co1 (stereo not given)
- ED70 (Felis catus [1]): inactive

SMILES: NCCC(=O)NCc1cc(=O)c(O)co1
- ED70 (Felis catus [1]): inactive

SMILES: O=c1cc(CNCc2ccccc2)occ1O
- ED70 (Felis catus [1]): inactive
